Source: ChEMBL document CHEMBL2074217, “Differences in the transport of the antiepileptic drugs phenytoin, levetiracetam and carbamazepine by human and mouse P-glycoprotein” (Neuropharmacology, 2006)

Columns and labels:
Assay type in all cases: functional, cell-based
[1] = target: ATP-dependent translocase ABCB1 (Mus musculus, UniProt P06795); experiment: TP_TRANSPORTER: transcellular transport in mdr1b-expressing LLC-PK1 cells; settings: pig
In short: (§1)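 Polarized monolayers of LLC-PK1 pig kidney cells transfected with human MDR1, mouse mdr1a or mouse mdr1b cDNA, paired with wildtype LLC-PK1 monolayers. Directional transport across the monolayer was expressed as a transport ratio. The Pgp inhibitor PSC833 was used to test whether transport was Pgp-specific. Cyclosporin A served as the positive-control Pgp substrate.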

[2] = target: ATP-binding cassette sub-family C member 2 (Homo sapiens, UniProt Q92887); experiment: TP_TRANSPORTER: transcellular transport in MRP2-expressing MDCKII cells; settings: dog, mdck-ii
In short: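 Directional transcellular transport was measured across polarized MDCKII monolayers transfected with human MRP2 cDNA and compared with wildtype MDCKII cells. Vinblastine served as the reference MRP2 substrate. The read-out was the transport ratio (TR).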

[3] = target: T1, ATP-dependent translocase ABCB1 (Homo sapiens, UniProt P08183); experiment: TP_TRANSPORTER: transcellular transport in MDR1-expressing LLC-PK1 cells; settings: pig; in short: as §1
[4] = target: T2, ATP-dependent translocase ABCB1 (Mus musculus, UniProt P21447); experiment: TP_TRANSPORTER: transcellular transport in mdr1a-expressing LLC-PK1 cells; settings: pig; in short: as §1
[5] = target: T1, ATP-dependent translocase ABCB1; experiment: TP_TRANSPORTER: inhibition of cyclosporin A transcellular transport by tariquidar at a concentration of 0.2uM in MDR1-expressing MDCKII cells; settings: dog, mdck-ii
[6] = target: T2, ATP-dependent translocase ABCB1; experiment: TP_TRANSPORTER: inhibition of cyclosporin A transcellular transport by PSC833 at a concentration of 30uM in mdr1a-expressing LLC-PK1 cells; settings: pig, llc-pk1, 30 µM
[7] = target: T2, ATP-dependent translocase ABCB1; experiment: TP_TRANSPORTER: inhibition of levetiracetam transcellular transport by PSC833 at a concentration of 30uM in mdr1a-expressing LLC-PK1 cells; settings: pig, llc-pk1, 30 µM
[8] = target: T2, ATP-dependent translocase ABCB1; experiment: TP_TRANSPORTER: inhibition of phenytoin transcellular transport by PSC833 at a concentration of 30uM in mdr1a-expressing LLC-PK1 cells; settings: pig, llc-pk1, 30 µM
[9] = target: T1, ATP-dependent translocase ABCB1; experiment: TP_TRANSPORTER: inhibition of cyclosporin A transcellular transport by PSC833 at a concentration of 30uM in MDR1-expressing MDCKII cells; settings: dog, mdck-ii
[10] = target: T1, ATP-dependent translocase ABCB1; experiment: TP_TRANSPORTER: inhibition of cyclosporin A transcellular transport by carbamazapine 224 uM in MDR1-expressing LLC-PK1 cells; settings: pig, llc-pk1, 224 µM
[11] = target: T2, ATP-dependent translocase ABCB1; experiment: TP_TRANSPORTER: inhibition of cyclosporin A transcellular transport by carbamazepine at a concentration of 224uM in mdr1a-expressing LLC-PK1 cells; settings: pig, llc-pk1, 224 µM

T2 sequence (P21447 whole entry): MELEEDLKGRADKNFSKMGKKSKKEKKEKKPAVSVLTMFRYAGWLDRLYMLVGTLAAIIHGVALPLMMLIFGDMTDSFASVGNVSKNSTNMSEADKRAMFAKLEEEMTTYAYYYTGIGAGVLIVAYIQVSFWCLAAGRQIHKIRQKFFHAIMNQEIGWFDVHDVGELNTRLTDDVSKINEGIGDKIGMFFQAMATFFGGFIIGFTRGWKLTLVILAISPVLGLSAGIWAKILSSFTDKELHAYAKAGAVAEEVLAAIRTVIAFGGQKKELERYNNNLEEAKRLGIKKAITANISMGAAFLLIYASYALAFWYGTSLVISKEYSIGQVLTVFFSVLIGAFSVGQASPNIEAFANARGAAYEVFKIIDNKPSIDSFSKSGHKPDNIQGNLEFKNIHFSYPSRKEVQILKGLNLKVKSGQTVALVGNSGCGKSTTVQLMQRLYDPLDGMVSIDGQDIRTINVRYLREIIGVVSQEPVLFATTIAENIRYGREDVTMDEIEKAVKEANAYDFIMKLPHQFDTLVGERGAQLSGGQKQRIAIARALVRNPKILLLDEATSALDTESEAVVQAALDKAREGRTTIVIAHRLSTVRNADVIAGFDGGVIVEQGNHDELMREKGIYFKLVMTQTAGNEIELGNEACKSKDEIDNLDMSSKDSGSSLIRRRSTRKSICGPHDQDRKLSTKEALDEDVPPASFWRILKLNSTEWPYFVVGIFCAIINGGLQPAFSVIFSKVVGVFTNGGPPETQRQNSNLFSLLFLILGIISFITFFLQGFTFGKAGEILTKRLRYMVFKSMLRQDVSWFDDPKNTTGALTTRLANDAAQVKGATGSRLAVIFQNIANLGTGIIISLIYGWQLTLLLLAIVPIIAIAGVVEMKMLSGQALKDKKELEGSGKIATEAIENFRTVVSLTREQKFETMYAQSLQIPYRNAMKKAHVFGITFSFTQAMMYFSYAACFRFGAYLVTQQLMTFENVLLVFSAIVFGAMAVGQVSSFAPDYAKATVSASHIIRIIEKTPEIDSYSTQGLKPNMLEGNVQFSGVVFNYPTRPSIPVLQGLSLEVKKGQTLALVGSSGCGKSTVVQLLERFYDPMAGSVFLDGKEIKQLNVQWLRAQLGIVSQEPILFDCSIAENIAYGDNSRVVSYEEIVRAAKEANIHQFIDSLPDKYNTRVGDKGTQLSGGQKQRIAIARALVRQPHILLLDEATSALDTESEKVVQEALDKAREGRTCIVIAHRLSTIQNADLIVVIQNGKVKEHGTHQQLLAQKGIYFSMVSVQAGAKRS
T1 sequence (P08183 whole entry): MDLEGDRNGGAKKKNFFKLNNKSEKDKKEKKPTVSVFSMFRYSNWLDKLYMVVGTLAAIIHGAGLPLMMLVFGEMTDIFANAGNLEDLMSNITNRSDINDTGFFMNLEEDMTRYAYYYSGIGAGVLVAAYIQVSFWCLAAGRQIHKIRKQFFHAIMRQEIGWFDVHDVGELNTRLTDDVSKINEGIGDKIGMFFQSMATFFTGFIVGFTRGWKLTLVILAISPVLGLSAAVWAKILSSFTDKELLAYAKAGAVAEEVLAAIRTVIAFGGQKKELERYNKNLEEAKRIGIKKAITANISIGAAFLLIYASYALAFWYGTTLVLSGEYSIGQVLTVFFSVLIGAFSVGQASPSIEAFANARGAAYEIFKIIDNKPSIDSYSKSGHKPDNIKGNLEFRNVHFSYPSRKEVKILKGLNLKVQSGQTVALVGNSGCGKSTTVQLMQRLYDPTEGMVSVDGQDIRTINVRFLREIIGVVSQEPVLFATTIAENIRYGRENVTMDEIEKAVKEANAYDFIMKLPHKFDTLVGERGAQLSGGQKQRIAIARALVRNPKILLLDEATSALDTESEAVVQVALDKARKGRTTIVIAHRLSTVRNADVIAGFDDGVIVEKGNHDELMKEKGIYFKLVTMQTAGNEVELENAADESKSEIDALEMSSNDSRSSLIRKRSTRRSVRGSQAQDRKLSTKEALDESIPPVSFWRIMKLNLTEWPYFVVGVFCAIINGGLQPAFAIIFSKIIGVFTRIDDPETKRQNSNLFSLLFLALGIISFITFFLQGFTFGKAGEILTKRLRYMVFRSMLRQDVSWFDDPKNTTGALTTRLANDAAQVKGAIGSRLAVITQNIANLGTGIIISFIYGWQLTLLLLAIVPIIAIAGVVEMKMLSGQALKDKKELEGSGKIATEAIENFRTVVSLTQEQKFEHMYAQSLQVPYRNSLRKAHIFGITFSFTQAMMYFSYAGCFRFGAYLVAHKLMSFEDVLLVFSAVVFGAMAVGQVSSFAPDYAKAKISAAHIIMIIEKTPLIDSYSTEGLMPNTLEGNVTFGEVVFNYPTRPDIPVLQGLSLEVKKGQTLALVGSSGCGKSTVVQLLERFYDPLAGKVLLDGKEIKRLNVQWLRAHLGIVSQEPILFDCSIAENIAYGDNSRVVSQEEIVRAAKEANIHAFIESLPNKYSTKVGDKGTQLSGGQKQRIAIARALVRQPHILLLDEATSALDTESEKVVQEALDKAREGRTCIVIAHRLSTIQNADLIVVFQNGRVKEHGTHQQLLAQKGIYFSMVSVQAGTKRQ
ATP-dependent translocase ABCB1 (Mus musculus, UniProt P06795), sequence (P06795 whole entry): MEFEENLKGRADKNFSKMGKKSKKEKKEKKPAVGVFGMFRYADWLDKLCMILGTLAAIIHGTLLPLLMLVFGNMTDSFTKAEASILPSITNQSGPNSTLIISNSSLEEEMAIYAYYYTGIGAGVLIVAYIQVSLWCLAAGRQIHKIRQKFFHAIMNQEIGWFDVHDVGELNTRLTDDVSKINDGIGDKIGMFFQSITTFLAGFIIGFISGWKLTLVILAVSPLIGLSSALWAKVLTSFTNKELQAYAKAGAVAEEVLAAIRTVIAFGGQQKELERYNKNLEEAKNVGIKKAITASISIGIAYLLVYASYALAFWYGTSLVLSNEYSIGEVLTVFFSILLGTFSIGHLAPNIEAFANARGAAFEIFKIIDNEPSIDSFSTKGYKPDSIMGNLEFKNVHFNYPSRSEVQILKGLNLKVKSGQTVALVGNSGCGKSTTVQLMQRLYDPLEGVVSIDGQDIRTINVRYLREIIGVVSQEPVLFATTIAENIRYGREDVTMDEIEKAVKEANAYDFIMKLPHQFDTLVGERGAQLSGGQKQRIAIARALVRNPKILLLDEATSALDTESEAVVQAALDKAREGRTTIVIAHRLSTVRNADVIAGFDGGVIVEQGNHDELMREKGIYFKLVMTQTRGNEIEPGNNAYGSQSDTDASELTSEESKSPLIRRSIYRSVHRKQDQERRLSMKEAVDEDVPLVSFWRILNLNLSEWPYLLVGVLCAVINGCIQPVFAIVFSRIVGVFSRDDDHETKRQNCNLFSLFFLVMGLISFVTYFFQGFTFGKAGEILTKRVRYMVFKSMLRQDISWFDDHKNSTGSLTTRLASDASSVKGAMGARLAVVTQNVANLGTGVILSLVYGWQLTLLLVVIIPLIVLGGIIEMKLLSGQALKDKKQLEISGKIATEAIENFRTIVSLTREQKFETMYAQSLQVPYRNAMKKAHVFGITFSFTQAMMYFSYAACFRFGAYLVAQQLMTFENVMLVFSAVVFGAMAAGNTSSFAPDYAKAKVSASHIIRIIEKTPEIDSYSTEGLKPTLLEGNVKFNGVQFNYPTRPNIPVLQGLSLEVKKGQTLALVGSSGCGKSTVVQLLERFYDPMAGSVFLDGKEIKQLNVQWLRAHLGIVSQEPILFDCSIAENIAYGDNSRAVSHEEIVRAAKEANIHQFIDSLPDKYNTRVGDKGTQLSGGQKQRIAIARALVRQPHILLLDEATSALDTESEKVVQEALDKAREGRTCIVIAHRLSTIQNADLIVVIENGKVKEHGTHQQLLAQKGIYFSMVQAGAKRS

| Compound | Activity [1] | Activity [2] | Activity [3] | Activity [4] | other results |
| --- | --- | --- | --- | --- | --- |
| CC[C@@H](C(N)=O)N1CCCC1=O | is not a substrate [-] | is not a substrate [-] | is not a substrate [-] | substrate [+] |  |
| COc1cc2c(cc1OC)CN(CCc1ccc(NC(=O)c3cc(OC)c(OC)cc3NC(=O)c3cnc4ccccc4c3)cc1)CC2 |  |  |  |  | Activity [5]: inhibitor [+] |
| C/C=C/C[C@@H](C)C(=O)[C@H]1C(=O)N[C@@H](C(C)C)C(=O)N(C)CC(=O)N(C)[C@@H](CC(C)C)C(=O)N[C@@H](C(C)C)C(=O)N(C)[C@@H](CC(C)C)C(=O)N[C@@H](C)C(=O)N[C@H](C)C(=O)N(C)[C@@H](CC(C)C)C(=O)N(C)[C@@H](CC(C)C)C(=O)N(C)[C@@H](C(C)C)C(=O)N1C [VALSPODAR] |  |  |  |  | Activity [6]: inhibitor [+]; Activity [7]: inhibitor [+]; Activity [8]: inhibitor [+]; Activity [9]: inhibitor [+] |
| NC(=O)N1c2ccccc2C=Cc2ccccc21 [CARBAMAZEPINE] | is not a substrate [-] |  | is not a substrate [-] | is not a substrate [-] | Activity [10]: is not a inhibitor [-]; Activity [11]: is not an inhibitor [-] |
| O=C1NC(=O)C(c2ccccc2)(c2ccccc2)N1 [PHENYTOIN] | is not a substrate [-] | substrate [+] | is not a substrate [-] | substrate [+] |  |
| CC[C@]1(O)C[C@@H]2CN(CCc3c([nH]c4ccccc34)[C@@](C(=O)OC)(c3cc4c(cc3OC)N(C)[C@H]3[C@@](O)(C(=O)OC)[C@H](OC(C)=O)[C@]5(CC)C=CCN6CC[C@]43[C@@H]65)C2)C1 [VINBLASTINE] |  | substrate [+] |  |  |  |
